Measurements as given in ChEMBL document CHEMBL1955781, “Structure-activity relationship study of selective benzimidazole-based inhibitors of Cryptosporidium parvum IMPDH” (Bioorg Med Chem Lett, 2012).
pEC50, pIC50: −log10 of the molar value.

How the values were obtained:
Toxoplasma gondii [1] = experiment: Antiparasitic activity against hypoxanthine-guanine-xanthine phosphoribosyltransferase gene knock out Toxoplasma gondii expressing Cryptosporidium parvum IMPDH infected in human foreskin fibroblasts assessed as parasite proliferation by fluorescence assay; assay type: functional, organism-based
How it was run: (§1)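 T. gondii strains carrying a yellow fluorescent protein reporter, grown in hTERT-immortalized human foreskin fibroblasts. Parasite proliferation is followed by fluorescence. Because the parasites grow in the host fibroblasts, the read-out also reflects host cell toxicity.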

Cryptosporidium parvum [2] = experiment: Antiparasitic activity against Cryptosporidium parvum infection model; assay type: functional, organism-based
Toxoplasma gondii [3] = experiment: Antiparasitic activity against wild type Toxoplasma gondii expressing endogenous IMPDH infected in human foreskin fibroblasts assessed as inhibition of parasite proliferation by fluorescence assay; assay type: functional, organism-based; how it was run: as §1
[4] = target: T1, Inosine-5'-monophosphate dehydrogenase (Cryptosporidium parvum, UniProt Q8T6T2); experiment: Inhibition of recombinant Cryptosporidium parvum IMPDH expressed in Escherichia coli assessed as NADH production preincubated for 5 mins by fluorescence assay in presence of bovine serum albumin
T1 sequence (Q8T6T2 whole entry): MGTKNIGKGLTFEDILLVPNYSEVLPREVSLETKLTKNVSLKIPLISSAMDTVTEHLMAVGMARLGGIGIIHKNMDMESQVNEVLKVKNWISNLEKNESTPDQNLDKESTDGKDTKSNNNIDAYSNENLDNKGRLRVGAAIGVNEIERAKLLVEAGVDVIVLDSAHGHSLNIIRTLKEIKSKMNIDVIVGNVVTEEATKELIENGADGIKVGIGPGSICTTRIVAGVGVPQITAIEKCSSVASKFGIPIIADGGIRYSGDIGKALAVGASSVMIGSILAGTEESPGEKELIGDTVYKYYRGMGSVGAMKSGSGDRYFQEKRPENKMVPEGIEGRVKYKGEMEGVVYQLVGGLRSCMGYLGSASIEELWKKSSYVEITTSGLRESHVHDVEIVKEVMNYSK
How it was run: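 NADH production was followed at varying inhibitor concentrations, with 0.05% fatty-acid-free bovine serum albumin added to gauge non-specific binding. Values are the mean of three independent determinations unless otherwise flagged.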

[5] = target: Inosine-5'-monophosphate dehydrogenase 2 (Homo sapiens, UniProt P12268); experiment: Inhibition of human IMPDH2
[6] = target: T1, Inosine-5'-monophosphate dehydrogenase; experiment: Inhibition of recombinant Cryptosporidium parvum IMPDH expressed in Escherichia coli assessed as NADH production preincubated for 5 mins by fluorescence assay
How it was run: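 Enzyme activity was tracked as NADH production across varying inhibitor concentrations. Values are the mean of three independent determinations unless otherwise flagged.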

Cryptosporidium parvum [7] = experiment: Ratio of paromomycin EC50 to compound EC50 for Cryptosporidium parvum infection model; assay type: functional
Toxoplasma gondii [8] = experiment: Selectivity ratio of EC50 for wild type Toxoplasma gondii expressing endogenous IMPDH to EC50 for hypoxanthine-guanine-xanthine phosphoribosyltransferase gene knock out Toxoplasma gondii expressing Cryptosporidium parvum IMPDH; assay type: functional
[9] = target: Inosine-5'-monophosphate dehydrogenase 1 (Homo sapiens, UniProt P20839); experiment: Inhibition of human IMPDH1
Cryptosporidium parvum [10] = experiment: Antiparasitic activity against Cryptosporidium parvum infection model at 0.8 uM; assay type: functional; conditions: read-out: GI

Inosine-5'-monophosphate dehydrogenase 1, sequence (P20839 whole entry): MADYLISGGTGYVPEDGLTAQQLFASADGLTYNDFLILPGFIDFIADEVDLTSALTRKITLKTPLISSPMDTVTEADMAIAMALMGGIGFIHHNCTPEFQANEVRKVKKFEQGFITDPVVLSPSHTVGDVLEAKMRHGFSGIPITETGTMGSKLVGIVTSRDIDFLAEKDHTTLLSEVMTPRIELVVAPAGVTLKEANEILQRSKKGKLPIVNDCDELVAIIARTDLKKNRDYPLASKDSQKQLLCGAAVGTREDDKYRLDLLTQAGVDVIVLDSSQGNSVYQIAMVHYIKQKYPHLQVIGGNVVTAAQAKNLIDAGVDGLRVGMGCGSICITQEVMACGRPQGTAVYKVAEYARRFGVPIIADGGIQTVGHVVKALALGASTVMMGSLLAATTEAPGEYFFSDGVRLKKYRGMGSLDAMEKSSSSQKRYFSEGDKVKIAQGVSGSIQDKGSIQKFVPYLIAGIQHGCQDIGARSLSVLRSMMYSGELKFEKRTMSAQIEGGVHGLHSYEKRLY

O=C(Cn1c(-c2nccs2)nc2ccccc21)Nc1ccc(Br)cc1
pEC50 (Toxoplasma gondii [1]): 6.52
pEC50 (Cryptosporidium parvum [2]): 6.15
pEC50 (Toxoplasma gondii [3]): < 4.64
pIC50 [4]: 7.57
pIC50 [5]: < 5.30
pIC50 [6]: 7.55

O=C(Cn1c(-c2cscn2)nc2ccccc21)Nc1ccc2ccccc2c1
pEC50 (Toxoplasma gondii [1]): 6.22
pEC50 (Cryptosporidium parvum [2]): 6.05
Ratio EC50 (Cryptosporidium parvum [7]): 2
Ratio EC50 (Toxoplasma gondii [8]): 9
pEC50 (Toxoplasma gondii [3]): 5.30
pIC50 [4]: 7.70
pIC50 [5]: < 5.30
pIC50 [6]: 8.15

CC(C(=O)Nc1ccc(Cl)c(Cl)c1)n1c(-c2cscn2)nc2ccccc21 (stereo unspecified)
pIC50 [4]: 6.52
pIC50 [5]: < 5.30
pIC50 [6]: 6.62

COc1ccc(NC(=O)Cn2c(-c3cscn3)nc3ccccc32)cc1
pIC50 [9]: < 4.30
pIC50 [5]: < 4.30

CSc1ccc(NC(=O)Cn2c(-c3cscn3)nc3ccccc32)cc1
pIC50 [4]: 7.16
pIC50 [5]: < 5.30
pIC50 [6]: 6.92

CC(C)c1ccc(NC(=O)Cn2c(-c3cscn3)nc3ccccc32)cc1
pIC50 [5]: < 5.30
pIC50 [6]: 5.30

O=C(Cn1c(-c2cscn2)nc2ccccc21)Nc1ccc(F)cc1
pIC50 [5]: < 5.30
pIC50 [6]: 6.05

O=C(Cn1c(-c2cscn2)nc2ccccc21)Nc1ccc(C(F)(F)F)cc1
pIC50 [4]: 6.48
pIC50 [5]: < 5.30
pIC50 [6]: 6.66

N#Cc1ccc(NC(=O)Cn2c(-c3cscn3)nc3ccccc32)cc1
pIC50 [5]: < 5.30
pIC50 [6]: 6.43

O=C(Cn1c(-c2cscn2)nc2ccccc21)Nc1ccc(Br)cc1
pIC50 [5]: < 5.30
pIC50 [6]: 7.22

CS(=O)(=O)c1ccc(NC(=O)Cn2c(-c3cscn3)nc3ccccc32)cc1
pIC50 [5]: < 5.30
pIC50 [6]: 5.30

O=C(Cn1c(-c2cscn2)nc2ccccc21)Nc1ccc(OC(F)(F)F)cc1
pIC50 [5]: < 5.30
pIC50 [6]: 6.85

O=C(Cn1c(-c2cscn2)nc2ccccc21)Nc1ccccc1Cl
pIC50 [5]: < 5.30
pIC50 [6]: 5.30

O=C(Cn1c(-c2cscn2)nc2ccccc21)Nc1cccc(Cl)c1
pIC50 [4]: 5.84
pIC50 [5]: < 5.30
pIC50 [6]: 6.31

O=C(Cn1c(-c2cscn2)nc2ccccc21)Nc1ccc(Cl)c(Cl)c1
pIC50 [4]: 7.05
pIC50 [5]: < 5.30
pIC50 [6]: 7.52

N#Cc1cc(NC(=O)Cn2c(-c3cscn3)nc3ccccc32)ccc1Cl
pIC50 [4]: 7.22
pIC50 [5]: < 5.30
pIC50 [6]: 7.52

O=C(Cn1c(-c2cscn2)nc2ccccc21)Nc1ccc(Cl)c2ccccc12
pIC50 [5]: < 5.30
pIC50 [6]: 5.30

CC(C(=O)Nc1ccc(Cl)cc1)n1c(-c2cscn2)nc2ccccc21 (stereo unspecified)
pIC50 [4]: 7.10
pIC50 [5]: < 5.30
pIC50 [6]: 7.22

CC(C)C(C(=O)Nc1ccc(Cl)cc1)n1c(-c2cscn2)nc2ccccc21 (stereo unspecified)
pIC50 [5]: < 5.30
pIC50 [6]: 5.30

O=C(Cn1c(-c2cscn2)nc2ccccc21)NCc1ccc(Cl)cc1
pIC50 [5]: < 5.30

O=C(Cn1c(-c2nccs2)nc2ccccc21)Nc1ccc(Cl)cc1
pIC50 [4]: 7.30
pIC50 [5]: < 5.30
pIC50 [6]: 7.52

CC(C(=O)Nc1ccc(Cl)cc1)n1c(-c2nccs2)nc2ccccc21 (stereo unspecified)
pIC50 [4]: 7.52
pIC50 [5]: < 5.30
pIC50 [6]: 7.64

O=C(Cn1c(-c2nccs2)nc2ccccc21)Nc1ccc(Cl)c(Cl)c1
pEC50 (Toxoplasma gondii [1]): 6.15
pEC50 (Cryptosporidium parvum [2]): 5.77
Ratio EC50 (Cryptosporidium parvum [7]): 2
Ratio EC50 (Toxoplasma gondii [8]): 5
pEC50 (Toxoplasma gondii [3]): 5.52
pIC50 [4]: 7.30
pIC50 [5]: < 5.30
pIC50 [6]: 7.74

O=C(Cn1c(-c2nccs2)nc2ccccc21)Nc1ccc2ccccc2c1
pEC50 (Toxoplasma gondii [1]): 6.30
pEC50 (Cryptosporidium parvum [2]): > 6.10
Ratio EC50 (Cryptosporidium parvum [7]): 2
Ratio EC50 (Toxoplasma gondii [8]): 30
inhibition of growth at 0.8 µM (Cryptosporidium parvum [10]): 80%
pEC50 (Toxoplasma gondii [3]): 4.77
pIC50 [4]: 7.70
pIC50 [5]: < 5.30
pIC50 [6]: 8.10

O=C(Cn1c(-c2cncs2)nc2ccccc21)Nc1ccc(Cl)cc1
pIC50 [4]: 7.22
pIC50 [5]: < 5.30
pIC50 [6]: 7.46

O=C(Cn1c(-c2cccs2)nc2ccccc21)Nc1ccc(Cl)cc1
pIC50 [4]: 7.22
pIC50 [5]: < 5.30
pIC50 [6]: 7.70

Cn1cc(-c2nc3ccccc3n2CC(=O)Nc2ccc(Cl)cc2)cn1
pIC50 [4]: 7.38
pIC50 [5]: < 5.30
pIC50 [6]: 7.46

O=C(Cn1c(-c2ccccn2)nc2ccccc21)Nc1ccc(Cl)cc1
pIC50 [4]: 7.05
pIC50 [5]: < 5.30
pIC50 [6]: 7.37

O=C(Cn1c(-c2ccccn2)nc2ccccc21)Nc1ccc(Cl)c(Cl)c1
pIC50 [4]: 7.40
pIC50 [5]: < 5.30
pIC50 [6]: 7.66

O=C(Cn1c(-c2ccccn2)nc2ccccc21)Nc1ccc2ccccc2c1
pEC50 (Toxoplasma gondii [1]): 6.52
pEC50 (Toxoplasma gondii [3]): 5.57
pIC50 [4]: 7.85
pIC50 [5]: < 5.30

N#Cc1cc(NC(=O)Cn2c(-c3ccccn3)nc3ccccc32)ccc1Cl
pIC50 [4]: 7.40
pIC50 [5]: < 5.30
pIC50 [6]: 7.66

O=C(Cn1c(-c2ccc[nH]2)nc2ccccc21)Nc1ccc(Cl)cc1
pIC50 [4]: 6.92
pIC50 [5]: < 5.30
pIC50 [6]: 7.10

O=C(Cn1c(-c2ncco2)nc2ccccc21)Nc1ccc(Cl)cc1
pIC50 [4]: 6.64
pIC50 [5]: < 5.30
pIC50 [6]: 6.77

O=C(Cn1c(-c2ccccc2)nc2ccccc21)Nc1ccc(Cl)cc1
pIC50 [4]: 6.55
pIC50 [5]: < 5.30
pIC50 [6]: 6.68

O=C(Cn1c(-c2ccc(Cl)cc2)nc2ccccc21)Nc1ccc(Cl)cc1
pIC50 [5]: < 5.30
pIC50 [6]: 6.35

O=C(Cn1c(-c2ccc(F)cc2)nc2ccccc21)Nc1ccc(Cl)cc1
pIC50 [4]: 5.89
pIC50 [5]: < 5.30
pIC50 [6]: 6.06

Cc1nc2ccccc2n1CC(=O)Nc1ccc(Cl)cc1
pIC50 [5]: < 5.30
pIC50 [6]: 5.30

O=C(Cn1c(-c2cscn2)nc2ccccc21)Nc1ccc(Cl)cc1
pIC50 [4]: 6.70
pIC50 [5]: < 5.30
pIC50 [6]: 6.92

NC[C@@H]1O[C@H](O[C@H]2[C@@H](O)[C@H](O[C@@H]3[C@@H](O)[C@H](N)C[C@H](N)[C@H]3O[C@H]3O[C@H](CO)[C@@H](O)[C@H](O)[C@H]3N)O[C@@H]2CO)[C@H](N)[C@@H](O)[C@@H]1O [PAROMOMYCIN]
pEC50 (Cryptosporidium parvum [2]): 4.19
